Experimental findings from the array DNA melting data of Ke et al. (doi:10.1101/2024.01.08.574731) are described below.

The nature of data set [1]: folding enthalpy; higher = less favourable; fluorescence melt of hairpins on a sequencing array, two-state fit. Conditions: sodium 0.088 M. The essentials: (§1)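 On a sequenced MiSeq flow cell, library hairpins with annealed Cy3 and quencher oligos were imaged for Cy3 fluorescence in 2.5 °C steps up to 60 °C, in 50 mM Na-HEPES pH 8.0, 25 mM NaCl. Normalisation used pre-quench Cy3 and control constructs. Bootstrapped two-state fits gave melting temperature and folding enthalpy, combined by inverse variance across four replicates and with fitted temperatures raised by 9.35 °C to match UV melts.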

A short description of data set [2]: melting temperature; fluorescence melt of hairpins on a sequencing array, two-state fit, raised by 9.35 °C to match UV melts. Conditions: sodium 0.088 M. An outline of the steps: as §1

With GATCATGGAGATGATC ((((((....)))))), the folding enthalpy in data set [1] is -157 kJ/mol. Moreover, in data set [2], the Tm came out at 49.7 °C.
In the case of GTCGTCGAAAGACGCGAC ((((((....)))..))), the folding enthalpy in data set [1] is -52.2 kJ/mol. Also, the Tm in data set [2] is 55.7 °C.
On to GGAACTCCGAAAGGATCC (((..(((....)))))), for which the folding enthalpy in data set [1] is -32.5 kJ/mol. For the same sequence, the Tm in data set [2] came to 27 °C.
Taken in the same sequence, the figures for GTGGGCGGAAACGCCTAC ((.((((....)))).)) were -68.2 kJ/mol and 56.5 °C.
Take GATCGAACTTCGATC ((((((...)))))): the folding enthalpy in data set [1] is -131 kJ/mol. Also, in data set [2], the Tm is 51 °C.
Take GCGAGCCCTCGC ((((....)))): in data set [1], the folding enthalpy was -109 kJ/mol. For the same sequence, in data set [2], the Tm came out at 55 °C.
Regarding GATTAGGCGAAAGCCATC (((..(((....)))))), the folding enthalpy in data set [1] was -36.9 kJ/mol. Moreover, the Tm in data set [2] was determined as 23.4 °C.
In the case of GATCCCAAGGGGGATC ((((((....)))))), the folding enthalpy in data set [1] was -138 kJ/mol. Besides, the Tm in data set [2] was 58.1 °C.
As to GTACACGGAAACGTGTGC (.(((((....))))).), the folding enthalpy in data set [1] was -114 kJ/mol. For the same sequence, in data set [2], the Tm is 56.2 °C.
Regarding TTTCCGAAAGGAAA (((((....))))), the folding enthalpy in data set [1] was -79.6 kJ/mol. Further, the Tm in data set [2] worked out at 49.3 °C.
Taken in the same sequence, the figures for CGAACGGAAACGTACTCG ((((((....)))..))) were -23.3 kJ/mol and 15 °C.
As to GGTTTTCGAAAGAACACC (((.(((....))).))), the folding enthalpy in data set [1] is -149 kJ/mol. Besides, the Tm in data set [2] was 42.8 °C.
Take GTGAGCGCGAAAGCGCAC (((..(((....)))))): in data set [1], the folding enthalpy was -46.6 kJ/mol. Moreover, in data set [2], the Tm stood at 52.2 °C.
Taken in the same sequence, the figures for GCGTGTCGAAAGACCGC (((.(((....)))))) were -138 kJ/mol and 67 °C.
For GCTACGGCGAAAGCCAGC (((..(((....)))))) the same measures were -55.5 kJ/mol and 42.9 °C.
On to GCCCCCGGAAACGGGGAC (.(((((....))))).), for which the folding enthalpy in data set [1] is -47.8 kJ/mol. The Tm in data set [2] turned out to be 53.2 °C.
Taken in the same sequence, the figures for GCAGGCCCGAAAGGGTGC (((..(((....)))))) were -54.8 kJ/mol and 41.9 °C.
For the sequence GATCCTAAAGAGGATC ((((((....)))))), the folding enthalpy in data set [1] is -131 kJ/mol. Moreover, the Tm in data set [2] worked out at 46.1 °C.
Taken in the same sequence, the figures for GACCTTGGAAACGAGGTC (((((.(....).))))) were -163 kJ/mol and 50.9 °C.
With GGTTTCGAAAGAATTACC ((((((....)))..))), the folding enthalpy in data set [1] is -59.6 kJ/mol. Further, the Tm in data set [2] came to 27.9 °C.
For GTTAACCGAAAGGTGAAC (((.(((....))).))) the same measures were -116 kJ/mol and 48.9 °C.
Take GATCTAACATAGATC ((((((...)))))): in data set [1], the folding enthalpy was -139 kJ/mol. Further, the Tm in data set [2] amounted to 39.5 °C.
As to GTGGCCGAAAGGCAGCAC ((((((....)))..))), the folding enthalpy in data set [1] was -59.2 kJ/mol. Also, the Tm in data set [2] amounted to 46.3 °C.
As to GCGACCGGAAACGACCGC (((..((....))..))), the folding enthalpy in data set [1] is -115 kJ/mol. The Tm in data set [2] was 41.8 °C.
Taken in the same sequence, the figures for GTTTAAGGAAACTTAAAC (((((((....))))))) were -170 kJ/mol and 46.5 °C.
Taken in the same sequence, the figures for GATCCGTCAACGGATC ((((((....)))))) were -150 kJ/mol and 62 °C.
For GACGCCGAAAGGCTCGTC ((((((....)))..))), the folding enthalpy in data set [1] is -60.8 kJ/mol. In addition, the Tm in data set [2] came to 50 °C.
For the sequence GGTGCCGAAAGGCTTACC ((((((....)))..))), in data set [1], the folding enthalpy is -57.3 kJ/mol. Besides, in data set [2], the Tm is 44.1 °C.
On to GGCTGGGGAAACTCAGCC (((((.(....).))))), for which the folding enthalpy in data set [1] is -162 kJ/mol. In addition, in data set [2], the Tm amounted to 57 °C.
Turning to GTGTTGGGAAACTAGCAC (((.(.(....).).))), the folding enthalpy in data set [1] is -65.3 kJ/mol. In addition, the Tm in data set [2] was determined as 31.8 °C.
Taken in the same sequence, the figures for GATCTCTCTCGAGATC ((((((....)))))) were -155 kJ/mol and 52 °C.
Taken in the same sequence, the figures for GAACACACGAAAGTGTTC (((..(((....)))))) were -85.7 kJ/mol and 46.2 °C.
Consider GATCCCAGCGGGGATC ((((((....)))))), for which, in data set [1], the folding enthalpy was -146 kJ/mol. Also, the Tm in data set [2] is 60.6 °C.
For GCCCTGCGAAAGCCGGGC ((((.((....)).)))), in data set [1], the folding enthalpy was -138 kJ/mol. Further, the Tm in data set [2] came to 69 °C.
For GATCAATGCATTGATC ((((((....)))))), the folding enthalpy in data set [1] is -274 kJ/mol. The Tm in data set [2] was 52.3 °C.
For GGCTAACCGAAAGGTGCC (((..(((....)))))) the same measures were -93.7 kJ/mol and 53.6 °C.
Taken in the same sequence, the figures for GCGAAGGATCGC ((((....)))) were -40.6 kJ/mol and 59.7 °C.
GGTCAGGGAAACTTGACC (((((.(....).))))): the folding enthalpy in data set [1] is -158 kJ/mol. Moreover, in data set [2], the Tm came to 49.5 °C.
As for GTGTACGAAAGTAATCAC ((((((....)))..))), the folding enthalpy in data set [1] was -76.5 kJ/mol. Further, the Tm in data set [2] turned out to be 30.2 °C.
Taken in the same sequence, the figures for CGTCGGAAACGACG (((((....))))) were -116 kJ/mol and 69.2 °C.
Taken in the same sequence, the figures for GATCTTCCCGAAGATC ((((((....)))))) were -171 kJ/mol and 49.4 °C.
Take GCTCGCCGAAAGGCAGC (((.(((....)))))): the folding enthalpy in data set [1] was -83.3 kJ/mol. Besides, in data set [2], the Tm is 62.6 °C.
Regarding GTCTCGGGAAACCAAGAC ((((.((....)).)))), in data set [1], the folding enthalpy was -111 kJ/mol. In addition, the Tm in data set [2] is 37.2 °C.
Taken in the same sequence, the figures for GATCTGCACCAGATC ((((((...)))))) were -175 kJ/mol and 47.9 °C.
In the case of GTTGTCGAAAGACTGAAC ((((((....)))..))), the folding enthalpy in data set [1] is -47.4 kJ/mol. The Tm in data set [2] was determined as 30.7 °C.
In the case of GAGTGCGAAAGCAAACTC ((((((....)))..))), the folding enthalpy in data set [1] was -87.1 kJ/mol. In data set [2], the Tm was found to be 47.2 °C.
Consider GTGGTGCGAAAGCACAC (((.(((....)))))), for which the folding enthalpy in data set [1] is -48.2 kJ/mol. For the same sequence, the Tm in data set [2] worked out at 53.8 °C.
GATCGAAATATCGATC ((((((....)))))): the folding enthalpy in data set [1] is -137 kJ/mol. In addition, the Tm in data set [2] worked out at 49 °C.
With GGAAGCGGAAACGCTTTC (.(((((....))))).), in data set [1], the folding enthalpy was -88.8 kJ/mol. The Tm in data set [2] turned out to be 53.7 °C.
For GTCGGTCCGAAAGGAGAC (((..(((....)))))) the same measures were -62.8 kJ/mol and 36 °C.
Turning to GATCTTAATAAAGATC ((((((....)))))), the folding enthalpy in data set [1] is -119 kJ/mol. Further, the Tm in data set [2] worked out at 40.9 °C.
As to GATCCGGAAGCGGATC ((((((....)))))), the folding enthalpy in data set [1] was -139 kJ/mol. Further, the Tm in data set [2] is 59.8 °C.
In the case of GATCATATAATGATC ((((((...)))))), the folding enthalpy in data set [1] was -132 kJ/mol. In data set [2], the Tm was found to be 49 °C.
On to GATCGACTCATCGATC ((((((....)))))), for which, in data set [1], the folding enthalpy is -175 kJ/mol. Also, the Tm in data set [2] came out at 51.8 °C.
For the sequence GCCGTCGAAAGACTGGC ((((((....))).))), the folding enthalpy in data set [1] was -140 kJ/mol. For the same sequence, the Tm in data set [2] is 56.4 °C.
For GAGTGAGCGAAAGCTCTC (((..(((....)))))), in data set [1], the folding enthalpy was -37.7 kJ/mol. For the same sequence, the Tm in data set [2] is 32.9 °C.
With GATCAAGTGATTGATC ((((((....)))))), in data set [1], the folding enthalpy was -135 kJ/mol. For the same sequence, the Tm in data set [2] was 47.3 °C.
As to GGAGGCGAAAGCCCGTCC ((((((....)))..))), in data set [1], the folding enthalpy was -37.6 kJ/mol. Besides, the Tm in data set [2] amounted to 39.7 °C.
On to GGGGATGGAAACGTCCTC (.(((.(....).))).), for which the folding enthalpy in data set [1] was -113 kJ/mol. For the same sequence, the Tm in data set [2] was determined as 36.1 °C.
Take GCGGTGGCCCGC ((((....)))): the folding enthalpy in data set [1] was -68.1 kJ/mol. Besides, the Tm in data set [2] came to 61 °C.
Consider CGATCGGAAACGATATCG ((((((....)))..))), for which the folding enthalpy in data set [1] was -77 kJ/mol. The Tm in data set [2] amounted to 35.5 °C.
Taken in the same sequence, the figures for GCCTCCGGAAACGGAAGC ((.((((....)))).)) were -95.1 kJ/mol and 45.9 °C.
Regarding GTAGCCGAAAGGCTTTAC ((((((....)))..))), in data set [1], the folding enthalpy is -29.3 kJ/mol. In addition, the Tm in data set [2] was determined as 27.3 °C.
As to GCGTGGCGAAAGCTGCGC (((..((....))..))), the folding enthalpy in data set [1] is -169 kJ/mol. Also, in data set [2], the Tm turned out to be 67.9 °C.
Taken in the same sequence, the figures for GTCCTCGAAAGAGCAGAC ((((((....)))..))) were -83 kJ/mol and 30.1 °C.
Take GATCAGTCTCTGATC ((((((...)))))): the folding enthalpy in data set [1] is -169 kJ/mol. The Tm in data set [2] came to 50.7 °C.
For GATCAGACCTCTGATC ((((((....)))))), the folding enthalpy in data set [1] is -170 kJ/mol. In data set [2], the Tm amounted to 48.4 °C.
With GCGGAAGGAAACTCCCGC ((((.((....)).)))), the folding enthalpy in data set [1] is -152 kJ/mol. For the same sequence, the Tm in data set [2] came out at 50 °C.
Taken in the same sequence, the figures for GAACATGGAAACATGTTC (((((((....))))))) were -181 kJ/mol and 56.2 °C.
With GCCAAGCGAAAGCCCGGC (((..((....))..))), the folding enthalpy in data set [1] is -86.7 kJ/mol. The Tm in data set [2] was determined as 45.8 °C.
With GTCTGCGCGAAAGCGGAC (((..(((....)))))), in data set [1], the folding enthalpy was -55.9 kJ/mol. Moreover, the Tm in data set [2] was found to be 45.2 °C.
On to GCTGGGCGAAAGCATAGC (((..((....))..))), for which the folding enthalpy in data set [1] is -95.6 kJ/mol. In addition, the Tm in data set [2] amounted to 54.2 °C.
As for GCATTCGGAAACGAACGC ((.((((....)))).)), the folding enthalpy in data set [1] is -155 kJ/mol. The Tm in data set [2] worked out at 46.7 °C.
For the sequence GATCCTTTATAGGATC ((((((....)))))), the folding enthalpy in data set [1] is -168 kJ/mol. For the same sequence, in data set [2], the Tm was determined as 53.4 °C.
